Assay results taken from article PMC7610841 (Nature, 2020).

System: extracellular Wingless
Experiment: In vivo trapping of endogenous extracellular Wingless in wing discs
Set-up: species or system Drosophila
Settings: overexpressed with ptc-gal4 in wing discs; extracellular Wingless staining
In short: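 HA-tagged wild-type or point-mutant Dlp/Dally transgenes (attP2 landing site) driven by ptc-gal4, crossed at 25°C. Wing discs immunostained for extracellular Wingless using an extracellular staining protocol, DAPI-mounted and imaged on a confocal microscope. Three independent repeats.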

Molecule | trapping of endogenous Wingless
Dally[E149R, N150T, M151Q, T152F]: Dally mutant removing predicted glycosylation site and restoring hydrophobic F (protein, left off: HA, end not stated, kept) KHLDLDGIHHHQHHLHSATTHHRRRLQRDSRAKDAVGGSTHQCDAVKSYFESIDIKSSGTYSEKGAICGGNCCNNATELELRDKAAGMFEQLLHHHTSSLRGVLETNAKQFQSHVLELAQISRTQFHSLFSKVYTRMVPSSRMMIHQLYTEIMNHLIYTSNYTNSNGQLGRRGIGSVQSNLEEAVRHFFVQLFPVAYHQMVHLSKNNLGDLHEDYVNCLQHNFDEMHPFGDIPQQVQSNLGKSVHMSNVFMNALLQAAEVLSEADALYGEQLTDTCKLHLLKMHYCPNCNGHHSSSRSETKLCYGYCKNVMRGCSAEYAGLLDSPWSGVVDSLNNLVTTHILSDTGIINVIKHLQTYFSEAIMAAMHNGPELEKKVKKTCGTPSLTPYSSGEPDARPPPHKNNVKWATDPDPGMVLFLSTIDKSKEFYTTIVDNFCDEQQHSRDDHSCWSGDRFGDYTQLLINPGTDSQRYNPEVPFNAKAQTGKLNELVDKLFKIRKSIGAAAPSNSIQATHDIQNDMGEGSGGGEGQIGDDEEEYGGAHGSGDGSGDGPHTPIEESEGTTTNEVESRDSGKTSG | did not confer lipid-binding activity
Dlp[F172T, F195Y]: Dlp mutant replacing hydrophobic residues with polar ones (protein, left off: HA, end not stated, kept) MLHQQQQQQHLHCRRKATATTTARLVIFSSPLLLLLLTTHLPPTLQADNGPAPQVAALAAPNPAGGVAGSSIIDQFSPNCSAVTHIFQARGIDAIEIPQKPSNERVLRYCESPSVGTCCTYNMETRMAMQSRQQLEGHTKDQISRMSGILGSKATKFKDIFTALLKESRTQTNSMFIRTYGVIYERNSYVFSDLYKELETYFANGRVDLLEVMDKFFNTLYQKMFTVLNTQYTFDENYMRCVSEHMKELKPFGDVPDKLSVQIKRSFVATRTYGQALTTASEVAKKVLNVRLNADCTGALTKMQHCGACKGYTEKPCTNYCVNVIKGCLHYQHEFDSEWENFAMAMDKVAERLLGSFNIVMVVEPLNIKISEAIMNFQDSGQDITNRVFQGCGRPKLKKMKRSISPKLQGVQILNARSPVEADTLDIDETLDEAIVLRERRAAEPGSQETSAQQSQEQGVGKSGNGGGGGGGNNRRQQQRRKQQQQRRKQQNNRDDNDDDDNESGGGREPILDRIVRDIRQRVKDYKKFWSNLPHSVCSNEDIASSSDVDGMCWNGHTIDRYMHSITTEHGSNPEFTGNPASTKQTAQMASQLSHLKNAIVHLRNAYNGQDVEWSEQEELPYAGSGAGSGSGSEDDEDDDEGSGLGPFEPSHKPDVERPSVDADNDDDEDAGGRGHMPTHTSRPTSGVDDKNPLIHTTHFDQDHNDLDEDHRQLDEDEDTDAGHDGANDNRSSDAPEKMTLRRALVVYLLPLYMAWFGGVCADLL | reduced trapping, though not completely
Dlp[R169E, T170N, Q171M, F172T]: Dlp mutant introducing the putative glycosylation site of Dally (protein, left off: HA, end not stated, kept) MLHQQQQQQHLHCRRKATATTTARLVIFSSPLLLLLLTTHLPPTLQADNGPAPQVAALAAPNPAGGVAGSSIIDQFSPNCSAVTHIFQARGIDAIEIPQKPSNERVLRYCESPSVGTCCTYNMETRMAMQSRQQLEGHTKDQISRMSGILGSKATKFKDIFTALLKESENMTNSMFIRTYGVIYERNSYVFSDLFKELETYFANGRVDLLEVMDKFFNTLYQKMFTVLNTQYTFDENYMRCVSEHMKELKPFGDVPDKLSVQIKRSFVATRTYGQALTTASEVAKKVLNVRLNADCTGALTKMQHCGACKGYTEKPCTNYCVNVIKGCLHYQHEFDSEWENFAMAMDKVAERLLGSFNIVMVVEPLNIKISEAIMNFQDSGQDITNRVFQGCGRPKLKKMKRSISPKLQGVQILNARSPVEADTLDIDETLDEAIVLRERRAAEPGSQETSAQQSQEQGVGKSGNGGGGGGGNNRRQQQRRKQQQQRRKQQNNRDDNDDDDNESGGGREPILDRIVRDIRQRVKDYKKFWSNLPHSVCSNEDIASSSDVDGMCWNGHTIDRYMHSITTEHGSNPEFTGNPASTKQTAQMASQLSHLKNAIVHLRNAYNGQDVEWSEQEELPYAGSGAGSGSGSEDDEDDDEGSGLGPFEPSHKPDVERPSVDADNDDDEDAGGRGHMPTHTSRPTSGVDDKNPLIHTTHFDQDHNDLDEDHRQLDEDEDTDAGHDGANDNRSSDAPEKMTLRRALVVYLLPLYMAWFGGVCADLL | reduced trapping, though not completely
Dlp[N367C, M175C]^ΔGPI: Dlp mutant with engineered disulphide bridge locking closed, apo conformation (protein, left off: V5, C-terminal, kept) PQVAALAAPNPAGGVAGSSIIDQFSPNCSAVTHIFQARGIDAIEIPQKPSNERVLRYCESPSVGTCCTYNMETRMAMQSRQQLEGHTKDQISRMSGILGSKATKFKDIFTALLKESRTQFNSCFIRTYGVIYERNSYVFSDLFKELETYFANGRVDLLEVMDKFFNTLYQKMFTVLNTQYTFDENYMRCVSEHMKELKPFGDVPDKLSVQIKRSFVATRTYGQALTTASEVAKKVLNVRLNADCTGALTKMQHCGACKGYTEKPCTNYCVNVIKGCLHYQHEFDSEWENFAMAMDKVAERLLGSFNIVMVVEPLCIKISEAIMNFQDSGQDITNRVFQGCGRPKLKKMKRSISPKLQGVQILNARSPVEADTLDIDETLDEAIVLRERRAAEPGSQETSAQQSQEQGVGKSGNGGGGGGGNNRRQQQRRKQQQQRRKQQNNRDDNDDDDNESGGGREPILDRIVRDIRQRVKDYKKFWSNLPHSVCSNEDIASSSDVDGMCWNGHTIDRYMHSITTEHGSNPEFTGNPASTKQTAQMASQLSHLKNAIVHLRNAYNGQDVEWSEQEELPYAGSGAGSGSGSEDDEDDDEGSGLGPFEPSHKPDVERPSVDADNDDDEDAGGRGHMPTHTSRPTSGVDDKNPLIHTTHFDQDHNDLDEDHRQLDEDEDTDAG | no in vivo trapping activity
Dlp[S168M]^ΔGPI: Dlp mutant with bulky residue at cavity entrance; HA form used in discs (protein, left off: V5, C-terminal, kept) PQVAALAAPNPAGGVAGSSIIDQFSPNCSAVTHIFQARGIDAIEIPQKPSNERVLRYCESPSVGTCCTYNMETRMAMQSRQQLEGHTKDQISRMSGILGSKATKFKDIFTALLKEMRTQFNSMFIRTYGVIYERNSYVFSDLFKELETYFANGRVDLLEVMDKFFNTLYQKMFTVLNTQYTFDENYMRCVSEHMKELKPFGDVPDKLSVQIKRSFVATRTYGQALTTASEVAKKVLNVRLNADCTGALTKMQHCGACKGYTEKPCTNYCVNVIKGCLHYQHEFDSEWENFAMAMDKVAERLLGSFNIVMVVEPLNIKISEAIMNFQDSGQDITNRVFQGCGRPKLKKMKRSISPKLQGVQILNARSPVEADTLDIDETLDEAIVLRERRAAEPGSQETSAQQSQEQGVGKSGNGGGGGGGNNRRQQQRRKQQQQRRKQQNNRDDNDDDDNESGGGREPILDRIVRDIRQRVKDYKKFWSNLPHSVCSNEDIASSSDVDGMCWNGHTIDRYMHSITTEHGSNPEFTGNPASTKQTAQMASQLSHLKNAIVHLRNAYNGQDVEWSEQEELPYAGSGAGSGSGSEDDEDDDEGSGLGPFEPSHKPDVERPSVDADNDDDEDAGGRGHMPTHTSRPTSGVDDKNPLIHTTHFDQDHNDLDEDHRQLDEDEDTDAG | retained some activity
